Converted amounts (≈) assume the structure as drawn.
What was measured:
P. falciparum (Pf3D7) [1] = experiment: Parasitemia and suppression of Pf3D7 culture after 72 h of treatment; format: cell-based, Plasmodium falciparum; details: for percentage suppression of parasitemia: concentration not given
A549 cells = experiment: MTT cell viability assay, A549; format: cell-based, Human; details: IC50 Vero cells / IC50 A549 cells
P. falciparum (Pf3D7) [2] = experiment: SYBR green I fluorescence antiplasmodial assay; format: cell-based, Plasmodium falciparum; details: for selectivity index (SI) towards Pf3D7: antimalarial selectivity, way of calculation not stated
Summary of the method: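 Chloroquine-sensitive P. falciparum 3D7 was grown in O+ human erythrocytes (4% haematocrit) in RPMI 1640 with 25 mM HEPES and 0.5% Albumax I, at 37 °C under 5% O2/5% CO2/90% N2. Sorbitol-synchronised rings (2% haematocrit, 1% parasitaemia) got increasing concentrations in water. SYBR Green I was read after 0.08% Triton X-100, 1 h at 37 °C in the dark (ex 485/em 530 nm), chloroquine-well counts subtracted. IC50 came from dose–response curves.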

| Compound | % Parasitemia (P. falciparum (Pf3D7) [1]; 12.5 μg mL^−1, 72 h) [%] | % Suppression (P. falciparum (Pf3D7) [1]; 12.5 μg mL^−1, 72 h) [%] | % Parasitemia (P. falciparum (Pf3D7) [1]; 100 μg mL^−1, 72 h) [%] | percentage suppression of parasitemia (P. falciparum (Pf3D7) [1]) [%] | Selectivity Index (SI) (A549 cells) | % Suppression (P. falciparum (Pf3D7) [1]; 100 μg mL^−1, 72 h) [%] | IC50 (P. falciparum (Pf3D7) [2]; Plasmodium falciparum, 72 h, read-out: IC50 µM Pf3D7) [µg/mL] | selectivity index (SI) towards Pf3D7 (P. falciparum (Pf3D7) [2]) |
| --- | --- | --- | --- | --- | --- | --- | --- | --- |
| C/C(=N/NC(=O)c1cn(-c2ccccc2)nc1-c1ccc(F)cc1)c1c(O)cc(C)oc1=O [3a, (Z)-3-(4-fluorophenyl)-N′-(1-(4-hydroxy-6-methyl-2-oxo-2H-pyran-3-yl)ethylidene)-1-phenyl-1H-pyrazole-4-carbohydrazide] | 93.33 | 6.67 | 2.95 | 97 | 2.78 | – | – | – |
| C/C(=N/NC(=O)c1cn(-c2ccccc2)nc1-c1ccc(Cl)cc1)c1c(O)cc(C)oc1=O [3b, (Z)-3-(4-chlorophenyl)-N′-(1-(4-hydroxy-6-methyl-2-oxo-2H-pyran-3-yl)ethylidene)-1-phenyl-1H-pyrazole-4-carbohydrazide] | 68.38 | 31.62 | 62.57 | – | 3.25 | 37.43 | – | – |
| C/C(=N/NC(=O)c1cn(-c2ccccc2)nc1-c1ccc(Br)cc1)c1c(O)cc(C)oc1=O [3c, (Z)-3-(4-bromophenyl)-N′-(1-(4-hydroxy-6-methyl-2-oxo-2H-pyran-3-yl)ethylidene)-1-phenyl-1H-pyrazole-4-carbohydrazide] | 52.90 | 47.10 | 5.81 | – | – | 94.19 | – | – |
| C/C(=N/NC(=O)c1cn(-c2ccccc2)nc1-c1ccc(C)cc1)c1c(O)cc(C)oc1=O [3d, (Z)-3-(4-methylphenyl)-N′-(1-(4-hydroxy-6-methyl-2-oxo-2H-pyran-3-yl)ethylidene)-1-phenyl-1H-pyrazole-4-carbohydrazide] | 42.19 | 57.81 | 2.47 | 97 | – | – | 5.2 (≈ 11.8 µM) | 18.38 |
| C/C(=N/NC(=O)c1cn(-c2ccccc2)nc1-c1ccccc1)c1c(O)cc(C)oc1=O [3e, (Z)-N′-(1-(4-hydroxy-6-methyl-2-oxo-2H-pyran-3-yl)ethylidene)-1,3-diphenyl-1H-pyrazole-4-carbohydrazide] | 73.81 | 26.19 | 37.62 | – | 4.56 | 62.38 | – | 9.48 |
| CCN(CC)CCCC(C)Nc1ccnc2cc(Cl)ccc12 (stereo not drawn) [CQ, Chloroquine, reference compound] | 0.95 | 99.05 | 0.95 | – | – | 99.05 | – | – |
| N.N.O=C([O-])C1(C(=O)[O-])CCC1.[Pt+2] [Carboplatin, reference compound] | – | – | – | – | 2.57 | – | – | – |
| N.N.[Cl][Pt][Cl] [Cisplatin, reference compound] | – | – | – | – | 1.35 | – | – | – |
| C[C@@H]1C[C@H]2[C@@H]3CCC4=CC(=O)C=C[C@]4(C)[C@@]3(F)[C@@H](O)C[C@]2(C)[C@@]1(O)C(=O)CO [Dexamethasone, reference compound] | – | – | – | – | 0.23 | – | – | – |

— paper PMC12580983 (RSC Advances, 2025)
